Values after ≈ are worked out from the molar mass of the structure shown.
Legend:
Rattus norvegicus [1] = assay: Reversal of amphetamine-induced hyperlocomotion in Sprague-Dawley rat at 3 mg/kg, po pretreated 30 mins post habituation in the chamber followed by amphetamine injection after 30 mins measured after 60 mins; assay type: functional
Summary of the method: (§1)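 Male Sprague-Dawley rats, n = 6–24 per dose group, were habituated in the chamber for 30 min. The compound or vehicle (10% tween-80 in water, v/v) was then given orally. Amphetamine 0.75 mg/kg was injected subcutaneously 30 min later. Total ambulations over t = 60–120 min gave % reversal of AHL, reported as mean ± SEM.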

Rattus norvegicus [2] = assay: Reversal of amphetamine-induced hyperlocomotion in Sprague-Dawley rat at 0.03 mg/kg, po pretreated 30 mins post habituation in the chamber followed by amphetamine injection after 30 mins measured after 60 mins; assay type: functional; summary of the method: as §1
Rattus norvegicus [3] = assay: Reversal of amphetamine-induced hyperlocomotion in Sprague-Dawley rat at 1 mg/kg, po pretreated 30 mins post habituation in the chamber followed by amphetamine injection after 30 mins measured after 60 mins; assay type: functional; summary of the method: as §1
Canis familiaris [4] = assay: Volume of distribution at steady state in iv or po dosed Mongrel dog; assay type: ADME, organism-based, Canis lupus familiaris; details: in vivo
Summary of the method: (§2)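 IV and PO pharmacokinetics in female mongrel dogs, n = 1–2. The oral dose was a 2–3 mg/kg solution. Vss and oral bioavailability were determined.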

Cytochrome P450 2C9 [5] = target: T1, Cytochrome P450 2C9 (Homo sapiens, UniProt P11712); assay: Inhibition of CYP2C9 (unknown origin); assay type: ADME
Rattus norvegicus [6] = assay: Reversal of amphetamine-induced hyperlocomotion in Sprague-Dawley rat at 0.1 mg/kg, po pretreated 30 mins post habituation in the chamber followed by amphetamine injection after 30 mins measured after 60 mins; assay type: functional; summary of the method: as §1
Cytochrome P450 1A2 [7] = target: T2, Cytochrome P450 1A2 (Homo sapiens, UniProt P05177); assay: Inhibition of CYP1A2 (unknown origin); assay type: ADME
T2 sequence (P05177 whole entry): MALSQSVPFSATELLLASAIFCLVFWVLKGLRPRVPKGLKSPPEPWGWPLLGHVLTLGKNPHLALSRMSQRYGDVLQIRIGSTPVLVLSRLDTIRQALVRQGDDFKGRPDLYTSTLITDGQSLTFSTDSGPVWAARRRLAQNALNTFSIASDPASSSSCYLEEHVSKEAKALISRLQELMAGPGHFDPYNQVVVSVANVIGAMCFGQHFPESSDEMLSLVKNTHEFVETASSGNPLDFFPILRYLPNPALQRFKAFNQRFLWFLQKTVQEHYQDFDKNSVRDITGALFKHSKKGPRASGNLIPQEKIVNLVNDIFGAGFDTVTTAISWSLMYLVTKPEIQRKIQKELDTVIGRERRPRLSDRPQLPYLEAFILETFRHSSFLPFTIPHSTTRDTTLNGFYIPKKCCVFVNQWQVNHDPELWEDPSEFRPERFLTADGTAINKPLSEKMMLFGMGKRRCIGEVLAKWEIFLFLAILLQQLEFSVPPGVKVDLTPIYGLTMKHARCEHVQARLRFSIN

Cytochrome P450 3A4 = Cytochrome P450 3A4 (Homo sapiens, UniProt P08684); assay: Time-dependent inhibition of CYP3A4 (unknown origin); assay type: ADME
Rattus norvegicus [8] = assay: Reversal of amphetamine-induced hyperlocomotion in Sprague-Dawley rat at 10 mg/kg, po pretreated 30 mins post habituation in the chamber followed by amphetamine injection after 30 mins measured after 60 mins; assay type: functional; summary of the method: as §1
Rattus norvegicus [9] = assay: Volume of distribution at steady state in iv or po dosed Sprague-Dawley rat; assay type: ADME, organism-based; details: in vivo
Summary of the method: (§3)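 IV and PO pharmacokinetics in male Sprague-Dawley rats, n = 1–3. The oral dose was a 2–3 mg/kg solution. Plasma clearance, Vss and oral bioavailability were determined.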

Rattus norvegicus [10] = assay: Reversal of amphetamine-induced hyperlocomotion in Sprague-Dawley rat assessed as plasma concentration required for the effect at 3 mg/kg, po pretreated 30 mins post habituation in the chamber followed by amphetamine injection after 30 mins measured at 1.5 hrs post dose; assay type: functional, organism-based
Summary of the method: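 Rat AHL study: oral dosing 30 min after chamber habituation, then amphetamine 0.75 mg/kg s.c. 30 min later. Terminal plasma concentrations in the study animals were measured 1.5 hr after compound administration. From these, an in vivo plasma EC50 was derived, both total and unbound.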

Salmonella typhimurium = assay: Mutagenicity in Salmonella typhimurium by Ames test; assay type: toxicity; details: salmonella enterica subsp. enterica serovar typhimurium
[11] = Kinetic solubility of the compound in FaSSIF at pH 6.5 measured after 1 hr; assay type: physicochemical; details: read-out: Kinetic_solubility
[12] = Aqueous solubility of the compound at pH 7.4; assay type: physicochemical; details: buffer
[13] = Oral bioavailability in Mongrel dog at 2 mg/kg administered as suspension; assay type: ADME, organism-based, Canis lupus familiaris; details: in vivo
Summary of the method: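 Female mongrel dogs were dosed orally with a 2 mg/kg suspension in a low-excipient vehicle, and oral bioavailability was determined.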

Brain [14] = assay: Drug level in Sprague-Dawley rat brain at 0.3 mg/kg, po; assay type: ADME, organism-based; details: in vivo, read-out: Drug uptake
Rattus norvegicus [15] = assay: Oral bioavailability in Sprague-Dawley rat at 2 to 3 mg/kg; assay type: ADME, organism-based; details: in vivo; summary of the method: as §3
Cytochrome P450 2C9 [16] = target: T1, Cytochrome P450 2C9; assay: Time-dependent inhibition of CYP2C9 (unknown origin); assay type: ADME
Cytochrome P450 1A2 [17] = target: T2, Cytochrome P450 1A2; assay: Time-dependent inhibition of CYP1A2 (unknown origin); assay type: ADME
Canis familiaris [18] = assay: Oral bioavailability in Mongrel dog at 2 to 3 mg/kg; assay type: ADME, organism-based, Canis lupus familiaris; details: in vivo; summary of the method: as §2
Brain [19] = assay: Drug level in Sprague-Dawley rat brain at 0.1 mg/kg, po; assay type: ADME, organism-based; details: in vivo, read-out: Drug uptake
Rattus norvegicus [20] = assay: Reversal of amphetamine-induced hyperlocomotion in po dosed Sprague-Dawley rat pretreated 30 mins post habituation in the chamber followed by amphetamine injection after 30 mins measured after 60 mins; assay type: functional; details: read-out: MED; summary of the method: as §1
Macaca fascicularis = species on record: Macaca fascicularis; assay: Activity at cynomolgus monkey M4 receptor assessed as acetylcholine-induced calcium mobilization
[21] = target: T3, Muscarinic acetylcholine receptor M4 (Homo sapiens, UniProt P08173); assay: Positive allosteric modulation of human M4 receptor expressed in CHO cells co-expressing Gqi5 assessed as increase in acetylcholine-induced calcium mobilization
T3 sequence (P08173 whole entry): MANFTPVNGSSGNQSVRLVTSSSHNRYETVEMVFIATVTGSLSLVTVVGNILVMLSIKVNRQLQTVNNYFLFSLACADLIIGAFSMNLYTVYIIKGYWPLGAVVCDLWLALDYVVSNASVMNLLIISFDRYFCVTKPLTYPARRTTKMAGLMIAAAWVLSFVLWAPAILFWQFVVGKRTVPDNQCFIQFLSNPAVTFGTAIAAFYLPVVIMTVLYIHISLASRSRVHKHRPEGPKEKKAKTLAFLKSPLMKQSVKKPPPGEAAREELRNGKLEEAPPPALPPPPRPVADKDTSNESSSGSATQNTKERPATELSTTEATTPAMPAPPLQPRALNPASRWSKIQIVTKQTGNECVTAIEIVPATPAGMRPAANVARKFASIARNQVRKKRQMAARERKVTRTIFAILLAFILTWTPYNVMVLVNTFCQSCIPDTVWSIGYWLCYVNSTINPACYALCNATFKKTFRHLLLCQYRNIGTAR

Cytochrome P450 2D6 [22] = target: T4, Cytochrome P450 2D6 (Homo sapiens, UniProt P10635); assay: Inhibition of CYP2D6 (unknown origin); assay type: ADME
[23] = Clearance in Sprague-Dawley rat; assay type: ADME; details: in vivo; summary of the method: as §3
Brain [24] = assay: Drug level in Sprague-Dawley rat brain at 0.03 mg/kg, po; assay type: ADME, organism-based; details: in vivo, read-out: Drug uptake
Cytochrome P450 2D6 [25] = target: T4, Cytochrome P450 2D6; assay: Time-dependent inhibition of CYP2D6 (unknown origin); assay type: ADME

T4 sequence (P10635 whole entry): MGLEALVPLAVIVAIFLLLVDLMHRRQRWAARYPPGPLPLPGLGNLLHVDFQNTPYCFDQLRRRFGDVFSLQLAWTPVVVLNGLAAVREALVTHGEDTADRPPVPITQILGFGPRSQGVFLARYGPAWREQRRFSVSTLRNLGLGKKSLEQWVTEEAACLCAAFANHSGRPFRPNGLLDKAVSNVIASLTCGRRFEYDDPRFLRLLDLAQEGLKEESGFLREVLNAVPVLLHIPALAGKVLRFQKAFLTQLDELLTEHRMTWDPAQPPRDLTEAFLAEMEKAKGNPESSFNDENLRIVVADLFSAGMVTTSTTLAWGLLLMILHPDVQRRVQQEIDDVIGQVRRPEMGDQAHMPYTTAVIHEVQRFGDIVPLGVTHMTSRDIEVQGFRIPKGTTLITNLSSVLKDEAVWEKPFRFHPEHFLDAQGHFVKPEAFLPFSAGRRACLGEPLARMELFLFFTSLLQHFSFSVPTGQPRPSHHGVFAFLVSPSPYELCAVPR
T1 sequence (P11712 whole entry): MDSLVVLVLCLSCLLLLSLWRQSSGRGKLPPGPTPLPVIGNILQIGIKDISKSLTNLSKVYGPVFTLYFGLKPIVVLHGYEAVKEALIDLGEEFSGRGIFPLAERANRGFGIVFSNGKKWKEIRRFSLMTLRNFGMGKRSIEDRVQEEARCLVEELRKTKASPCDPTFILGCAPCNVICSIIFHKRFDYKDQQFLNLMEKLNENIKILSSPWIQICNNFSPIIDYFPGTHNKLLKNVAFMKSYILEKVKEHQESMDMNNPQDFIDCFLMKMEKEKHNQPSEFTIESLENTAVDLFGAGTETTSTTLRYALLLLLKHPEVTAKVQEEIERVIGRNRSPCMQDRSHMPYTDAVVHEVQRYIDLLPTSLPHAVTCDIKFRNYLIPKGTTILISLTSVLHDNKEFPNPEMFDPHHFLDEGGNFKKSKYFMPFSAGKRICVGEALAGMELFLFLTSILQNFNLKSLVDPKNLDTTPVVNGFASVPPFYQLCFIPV
Cytochrome P450 3A4, sequence (P08684 whole entry): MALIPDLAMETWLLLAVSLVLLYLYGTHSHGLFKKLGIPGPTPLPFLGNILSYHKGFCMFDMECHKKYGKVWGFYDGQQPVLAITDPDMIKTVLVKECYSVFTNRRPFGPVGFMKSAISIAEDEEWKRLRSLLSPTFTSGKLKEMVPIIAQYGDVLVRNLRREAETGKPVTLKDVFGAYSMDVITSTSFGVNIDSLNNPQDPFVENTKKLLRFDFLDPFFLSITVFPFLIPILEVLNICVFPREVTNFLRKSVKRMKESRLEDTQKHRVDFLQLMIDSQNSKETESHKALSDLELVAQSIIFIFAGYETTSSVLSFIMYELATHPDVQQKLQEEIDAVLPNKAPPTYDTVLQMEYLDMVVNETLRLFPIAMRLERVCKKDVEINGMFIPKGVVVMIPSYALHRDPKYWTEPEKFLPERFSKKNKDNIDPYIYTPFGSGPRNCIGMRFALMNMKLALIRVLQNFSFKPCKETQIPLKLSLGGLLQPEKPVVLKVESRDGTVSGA

Cc1nnc2sc(C(=O)NC3CN(c4cccc(F)c4F)C3)c(N)c2c1C
Activity (Rattus norvegicus [1]): 74%
Activity (Rattus norvegicus [2]): 18%
Activity (Rattus norvegicus [3]): 64%
Vdss (Canis familiaris [4]): 1.6 L/kg
IC50 (Cytochrome P450 2C9 [5]): 3800 nM
Activity (Rattus norvegicus [6]): 24%
IC50 (Cytochrome P450 1A2 [7]): 25000 nM
TDI (Cytochrome P450 3A4): Not Active
Activity (Rattus norvegicus [8]): 64%
Vdss (Rattus norvegicus [9]): 0.67 L/kg
fEC50 (Rattus norvegicus [10]): 0.66 nM
EC50 (Rattus norvegicus [10]; Rattus norvegicus, Sprague-Dawley): 74 nM
Activity (Salmonella typhimurium): Non-Toxic
solubility kinetic at 1 h [11]: 15 µg/mL (≈ 38.5 µM)
solubility [12]: 1.8 µM (≈ 0.701 µg/mL)
bioavailability [13]: 11%
concentration (Brain [14]): 37 nM
F (Rattus norvegicus [15]): 38%
TDI (Cytochrome P450 2C9 [16]): Not Active
TDI (Cytochrome P450 1A2 [17]): Not Active
F (Canis familiaris [18]): 20%
concentration (Brain [19]): 9.9 nM
minimal effective dose (Rattus norvegicus [20]): 0.3 mg/kg
Kb (Macaca fascicularis): 890 nM
EC50 [21]: 19 nM
IC50 (Cytochrome P450 2D6 [22]): 14000 nM
clearance [23]: 16 mL/min/kg
concentration (Brain [24]): 4.6 nM
TDI (Cytochrome P450 2D6 [25]): Not Active
